# Source: PubChem BioAssay
# Compounds with a hit are over-represented: about 1.1% of the library has one in this group of screens.
# miR-122 sensor – inhibitors of miR-122 in Huh7 cells; Huh7 miR-122 Renilla luciferase sensor, 48 h; neutral wells = 0, positive control = 100; activation (reporter increase), % at 12.5 µM; 0.3% of 340,000 active; AID 602342;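 active = mean replicate activation score at least 90 and every replicate individually at or above 90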;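 note: higher luciferase means less miR-122 activity so hits act as miR-122 inhibitors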
# CAL PDZ FP-1 – CAL PDZ (human) peptide binding inhibition; Q9HD26; purified CAL PDZ, TMR-peptide fluorescence polarization, 1 h; inhibition, % at 24.9 µM; 0.92% of 300,000 active;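 active = mean inhibition of at least 30% with at least half of replicates also reaching 30%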;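 note: 0% = DMSO neutral control and 100% = excess unlabeled competitor peptide PRC23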
# PglD inh – PglD (C. jejuni) enzyme inhibition. purified PglD enzyme, DTNB colorimetric CoA detection. inhibition, % at 12.5 µM. 0.098% of 360,000 active; in the data active = inhibition above about 16%, passing the limit was not always enough
# CAL PDZ FP-2 – blocks peptide binding to human CAL PDZ domain; AID 504414; inhibition, % at 20 µM; 0.02% of 330,000 active; Q9HD26; purified CAL PDZ, TMR-peptide fluorescence polarization, 1 h;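 active = highest replicate inhibition of at least 40%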;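 note: plate controls were DMSO neutral control wells for no effect and unlabeled competitor peptide control wells for full effect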
#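 Material: tagged CAL PDZ domain; buffer or medium: 25 mM sodium phosphate pH 7.4, 150 mM NaCl, TCEP, IgG, Thesit; compound dosing: single point, 20 µM; schedule: 1 h incubation at room temperature before polarization reading; measured by: FP readout, S and P plane fluorescence; read-out basis: percent inhibition from loss of millipolarization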
# Cneo AK release – Cryptococcus neoformans lysis via adenylate kinase release | C. neoformans lysis, adenylate kinase release luminescence, 4 h; normalised: neutral wells 0, clomiphene wells 100 | lysis activity, % at 15 µM | 0.2% of 360,000 active;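 active = mean lysis activity across replicates of at least 80%, whatever share of replicates individually reach that level; inactive = mean lysis activity below 80%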
#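 Material – log-phase Cryptococcus neoformans yeast cells · Input – 5 × 10^6 yeast cells/mL · Medium – fresh YPD growth medium · Doses – single compound concentration per well · Timing – static 4 h at 37 °C with compound, 1 h detection · Detection – adenylate kinase release luminescence · Read-out – signal increase indicating cell lysis · Control set – Clomiphene as positive lysis control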
# * = called active by the depositor; · = not tested or not shown; [ ] = remark or other dose.
SMILES,miR-122 sensor,CAL PDZ FP-1,PglD inh,CAL PDZ FP-2,Cneo AK release
O=C(Nc1cccc(S(=O)(=O)Nc2ccc(Cl)cc2)c1)c1ccccn1,129*,-3,1,-1,3
C[C@@H]1CN([C@H](C)CO)C(=O)Cc2cc(NC(=O)Nc3ccc(C(F)(F)F)cc3)ccc2O[C@@H]1CN(C)S(=O)(=O)c1ccc(Cl)cc1,11[16.7 µM],·,·,·,·
CCN(CC)c1ccc(N)cc1S(=O)(=O)Nc1ccccc1OC,27,-1,-2,0,-7
COC(=O)c1ccc(NC(=O)CN2C(=O)NC3(CCC(C)CC3)C2=O)cc1 (stereo unspecified),-8,56*,7,-1,0
Cc1ccc2c(CC(=O)N3CCN(S(=O)(=O)c4ccccc4)CC3)coc2c1,4,-3,-5,-2,-3
COc1cccc(NC(=O)N[C@H]2CC[C@H](CC(=O)Nc3ccccc3)O[C@H]2CO)c1,·,·,1,·,1
CCOC(=O)c1c(/N=C/C2C(=O)CCCC2=O)sc2c1CCCC2,-1,3,·,-1,·
CSCCC(NC(=O)COc1cccc2ccccc12)C(=O)O (stereo unspecified),5,70*,-4,0,-1
COc1cc(OC)cc(C(=O)NNC(=S)NC(=O)c2cccnc2)c1,-4,61*,-1,-1,2
C[C@@H]1CCCCO[C@H](CN(C)Cc2ccc3c(c2)OCO3)[C@H](C)CN([C@H](C)CO)C(=O)c2cc(NS(=O)(=O)c3ccccc3)ccc2O1,-6[16.7 µM],·,-2,·,10
N#CCCN(Cc1ccccc1)S(=O)(=O)c1cccs1,·,61*,-17,·,-1
O=C(C[C@@H]1C[C@@H]2c3cc(NC(=O)NC4CCCCC4)ccc3O[C@@H]2[C@@H](CO)O1)NCc1cccnc1,4[16.7 µM],·,54*,·,9
CC(=O)N[C@H]1C=C[C@@H](CC(=O)NCc2ccc(Cl)cc2)O[C@@H]1CO,·,·,4,·,6
Cc1cccc(NS(=O)(=O)c2cc3c4c(c2)C(C)C(=O)N4CCC3)c1 (stereo unspecified),110*,-1,-2,-3,0
Cc1cccc(-c2ncc(CN3CCCC(CO)(Cc4cccc(Cl)c4)C3)cn2)c1 (stereo unspecified),6,57*,·,16,·
C[C@H]1CCCCO[C@@H](CN(C)C(=O)Nc2ccc3c(c2)OCO3)[C@@H](C)CN([C@@H](C)CO)C(=O)c2cc(NC(=O)Nc3ccccc3)ccc2O1,5[16.7 µM],·,-3,·,-1
CCCCNS(=O)(=O)c1ccc2nc(SCC(=O)Nc3sccc3C#N)[nH]c2c1,202*,35*,-3,·,-4
CC(=O)C[C@H]1c2cc(C(F)(F)F)ccc2S(=O)(=O)N1Cc1ccccc1,·,-1,-3,0,-2
O=C(Nc1ccc(S(=O)(=O)N2CCCC2)cc1)c1ccc(OCC2CCCO2)cc1 (stereo unspecified),-9,53*,2,-3,2
COC(=O)c1ccc(Nc2nnc(-c3ccc(C)c(S(=O)(=O)NCC4CCCO4)c3)c3ccccc23)cc1 (stereo unspecified),250*,·,0,-2,1
CCOc1ccc(NC(=O)CNC(=O)c2ccco2)cc1,1,-1,-6,-1,-2
CCC(C)c1ccc(N(CC(=O)NC(C)(C)C)C(=O)CNC(=O)c2cccs2)cc1 (stereo unspecified),-6,32*,-1,-1,-1
COc1ccc(C(=O)OC2C(OC)OCC(O)C2O)cc1 (stereo unspecified),4,44*,-3,19,-1
Cc1cc(C)cc(C(=O)NC(CC(N)=O)c2ccc(NCCN3CCCC3)c([N+](=O)[O-])c2)c1 (stereo unspecified),·,-2,2,1,2
C[C@H]1CN([C@@H](C)CO)C(=O)c2cccc(NC(=O)c3ccncc3)c2O[C@@H]1CN(C)Cc1ccc(C(F)(F)F)cc1,108*[16.7 µM],·,-2,·,49
SMILES,miR-122 sensor,CAL PDZ FP-1,PglD inh,CAL PDZ FP-2,Cneo AK release
CO[C@H]1CN(C)C(=O)c2ccc(NS(=O)(=O)c3ccc(Cl)cc3)cc2OC[C@H](C)N(C(=O)NC(C)C)C[C@@H]1C,1[16.7 µM],·,3,·,-8
C[C@H](CO)N1C[C@H](C)[C@@H](CN(C)Cc2ccc(Cl)c(Cl)c2)Oc2ccc(NS(=O)(=O)c3cn(C)cn3)cc2CC1=O,-10[16.7 µM],·,2,·,2
COC(=O)C1=C(O)/C(=C\c2ccc(OCC(=O)Nc3ccc(OC)cc3)cc2)N=C1C,7,1,-4,-1,17
Cc1cccc(NC(=O)c2sccc2-n2cccc2)c1C,-2,32*,-3,·,-3
O=S(=O)(NCCc1ccncc1)c1cc(Br)ccc1F,124*,-1,0,·,0
C[C@@H]1CCCCO[C@@H](CN(C)S(=O)(=O)c2cccs2)[C@H](C)CN([C@@H](C)CO)C(=O)c2cc(NC(=O)Nc3ccc4c(c3)OCO4)ccc2O1,-3[16.7 µM],·,0,·,0
O=C(Nc1ccccc1)C1=C(c2ccccc2)S(=O)(=O)CCS1(=O)=O,·,34*,·,-1,·
O=C(Nc1ccccc1)c1ccc(Br)c(S(=O)(=O)Nc2cccnc2)c1,·,-2,·,0,·
C=CCn1c(O)c(N=NC(=O)CNC(=O)/C=C/c2ccc(OC)cc2)c2ccccc21,4,59*,9,0,0
Cc1ccc(S(=O)(=O)NN2C(=O)/C(=C\c3ccc(Cl)cc3)SC2=S)cc1,·,-3,-7,-3,-2
Cc1noc(C)c1S(=O)(=O)Nc1ccc2c(c1)C(=O)N([C@H](C)CO)C[C@H](C)[C@H](CN(C)C(=O)Nc1ccc3c(c1)OCO3)OCCCC[C@H](C)O2,-6[16.7 µM],·,1,·,0
O=C(C[C@@H]1CC[C@@H]2[C@H](COC[C@H](O)CN2S(=O)(=O)c2ccc(Oc3ccccc3)cc2)O1)NC1CCC1,9[16.7 µM],·,3,·,95*
O=S(=O)(NCc1ccccn1)c1ccccn1,-7,-5,0,1,4
CN1[C@@H]2c3ccc(C4=CCCCC4)c(=O)n3C[C@H]1[C@H](CO)[C@H]2C(=O)NCCc1ccccc1,9[16.7 µM],·,·,·,·
NC(=O)NCC#Cc1ccc2c(c1)[C@]1(C(=O)N2)[C@H](C(N)=O)[C@H]2C(=O)O[C@H](c3ccccc3)[C@H](c3ccccc3)N2[C@@H]1c1ccccc1OCCO,·,·,2,·,96*
CCCNC(=O)Nc1ccc2c(c1)C(=O)N(C)C[C@H](OC)[C@@H](C)CN(C(=O)CC)[C@@H](C)CO2,-3[16.7 µM],·,2,·,99*
N#CCc1ccc(OC(=O)Nc2ccccc2)cc1,-5,114*,-7,·,3
O=S(=O)(Nc1cccc(-n2cnnn2)c1)c1cc(Br)ccc1Br,108*,-4,-3,-1,2
CC(=O)Nc1ccc(S(=O)(=O)NCCC(=O)Nc2cc(C)ccn2)cc1,·,30*,·,-1,·
